Active and inactive are the calls of the source. The calls are words filed in the database; no cut-off is given here.
Key:
Hep 3B2 = test: Cytotoxicity against human Hep3B cells after 72 hrs by SRB assay; format: functional, cell-based
Procedure, shortened: (§1)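 SRB assay. Cells plated per well (HCT116 3000; Huh7, Hep3B, HepG2, MCF-7 2000; Mahlavu, FOCUS, SNU475 1000) and grown 24 h. Compounds came from 20 mM DMSO stocks and were tested in triplicate, 40 to 2,5 (or 2,5 to 0,03) per printed range, for 72 h. Cells fixed in 10% TCA, stained with 0.4% SRB, dye dissolved in 10 mM Tris, A515 read. IC50 derived after DMSO normalization.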

SNU-475 = test: Cytotoxicity against human SNU475 cells after 72 hrs by SRB assay; format: functional, cell-based; procedure, shortened: as §1
MCF-12A = test: Cytotoxicity against human MCF12A cells after 72 hrs by SRB assay; format: cell-based
HCT-116 = test: Cytotoxicity against human HCT116 cells after 72 hrs by SRB assay; format: functional, cell-based; procedure, shortened: as §1
HepG2 = test: Cytotoxicity against human HepG2 cells after 72 hrs by SRB assay; format: functional, cell-based; details: hepg2; procedure, shortened: as §1
MCF7 = test: Cytotoxicity against human MCF7 cells after 72 hrs by SRB assay; format: functional, cell-based; procedure, shortened: as §1
Huh-7 [1] = test: Cytotoxicity against human HuH7 cells after 72 hrs by SRB assay; format: functional, cell-based; procedure, shortened: as §1
[2] = Cytotoxicity against human FOCUS cells after 72 hrs by SRB assay; format: functional, cell-based; procedure, shortened: as §1
Mahlavu [3] = test: Cytotoxicity against human Mahlavu cells after 72 hrs by SRB assay; format: functional, cell-based; procedure, shortened: as §1
Mahlavu [4] = test: Induction of apoptosis in human Mahlavu cells assessed as increase in cytochrome C levels by Hoechst staining-based assay; format: functional, cell-based
Procedure, shortened: (§2)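 Cells were seeded on coverslips and treated after 24 h with compound at a single concentration for 72 h. Camptothecin was the positive control, with DMSO solvent control at matched volume. Cells were fixed in ice-cold methanol for 15 min, then given anti-cytochrome c (1:100 in 0.1% TBS-Tween) for 1 h and FITC secondary (1:200) for 1 h. Nuclei were counterstained and imaged by fluorescence microscopy.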

Huh-7 [5] = test: Induction of apoptosis in human HuH7 cells assessed as increase in cytochrome C levels by Hoechst staining-based assay; format: functional, cell-based; procedure, shortened: as §2
Huh-7 [6] = test: Induction of apoptosis in human HuH7 cells assessed as viable cells at 1 uM after 48 hrs by Annexin V-FITC/propidium iodide staining-based flow cytometric analysis (reference value: 97.42%); format: functional; details: Huh-7, 48 h, read-out: Activity
Mahlavu [7] = test: Induction of apoptosis in human Mahlavu cells assessed as necrotic cells at 1 uM after 48 hrs by Annexin V-FITC/propidium iodide staining-based flow cytometric analysis (reference value: 0.07%); format: functional
Mahlavu [8] = test: Induction of apoptosis in human Mahlavu cells assessed as chromatin condensation at 1 uM by Hoechst staining-based assay; format: functional, cell-based
Huh-7 [9] = test: Induction of apoptosis in human HuH7 cells assessed as late apoptotic cells at 1 uM after 72 hrs by Annexin V-FITC/propidium iodide staining-based flow cytometric analysis (reference value: 2.34%); format: functional
Mahlavu [10] = test: Induction of apoptosis in human Mahlavu cells assessed as viable cells at 1 uM after 24 hrs by Annexin V-FITC/propidium iodide staining-based flow cytometric analysis (reference value: 98.51%); format: functional; details: read-out: Activity
Huh-7 [11] = test: Induction of apoptosis in human HuH7 cells assessed as necrotic cells at 1 uM after 72 hrs by Annexin V-FITC/propidium iodide staining-based flow cytometric analysis (reference value: 0.43%); format: functional
Huh-7 [12] = test: Induction of apoptosis in human HuH7 cells assessed as early apoptotic cells at 1 uM after 24 hrs by Annexin V-FITC/propidium iodide staining-based flow cytometric analysis (reference value: 0.17%); format: functional
Mahlavu [13] = test: Induction of apoptosis in human Mahlavu cells assessed as viable cells at 1 uM after 48 hrs by Annexin V-FITC/propidium iodide staining-based flow cytometric analysis (reference value: 98.48%); format: functional; details: read-out: Activity
Huh-7 [14] = test: Induction of apoptosis in human HuH7 cells assessed as necrotic cells at 1 uM after 48 hrs by Annexin V-FITC/propidium iodide staining-based flow cytometric analysis (reference value: 0.02%); format: functional
Mahlavu [15] = test: Induction of apoptosis in human Mahlavu cells assessed as necrotic cells at 1 uM after 24 hrs by Annexin V-FITC/propidium iodide staining-based flow cytometric analysis (reference value: 0.13%); format: functional
Mahlavu [16] = test: Induction of apoptosis in human Mahlavu cells assessed as early apoptotic cells at 1 uM after 24 hrs by Annexin V-FITC/propidium iodide staining-based flow cytometric analysis (reference value: 0.09%); format: functional
Mahlavu [17] = test: Induction of apoptosis in human Mahlavu cells assessed as viable cells at 1 uM after 72 hrs by Annexin V-FITC/propidium iodide staining-based flow cytometric analysis (reference value: 96.05%); format: functional; details: read-out: Activity
Huh-7 [18] = test: Induction of apoptosis in human HuH7 cells assessed as late apoptotic cells at 1 uM after 24 hrs by Annexin V-FITC/propidium iodide staining-based flow cytometric analysis (reference value: 2.51%); format: functional
Huh-7 [19] = test: Induction of apoptosis in human HuH7 cells assessed as early apoptotic cells at 1 uM after 48 hrs by Annexin V-FITC/propidium iodide staining-based flow cytometric analysis (reference value: 0.02%); format: functional
Huh-7 [20] = test: Induction of apoptosis in human HuH7 cells assessed as early apoptotic cells at 1 uM after 72 hrs by Annexin V-FITC/propidium iodide staining-based flow cytometric analysis (reference value: 0.03%); format: functional
Mahlavu [21] = test: Induction of apoptosis in human Mahlavu cells assessed as early apoptotic cells at 1 uM after 72 hrs by Annexin V-FITC/propidium iodide staining-based flow cytometric analysis (reference value: 0.24%); format: functional
MCF-10A = test: Cytotoxicity against human MCF10A cells after 72 hrs by SRB assay; format: cell-based
Mahlavu [22] = test: Induction of apoptosis in human Mahlavu cells assessed as necrotic cells at 1 uM after 72 hrs by Annexin V-FITC/propidium iodide staining-based flow cytometric analysis (reference value: 0.22%); format: functional
Huh-7 [23] = test: Induction of apoptosis in human HuH7 cells assessed as late apoptotic cells at 1 uM after 48 hrs by Annexin V-FITC/propidium iodide staining-based flow cytometric analysis (reference value: 2.53%); format: functional
Mahlavu [24] = test: Induction of apoptosis in human Mahlavu cells assessed as early apoptotic cells at 1 uM after 48 hrs by Annexin V-FITC/propidium iodide staining-based flow cytometric analysis (reference value: 0%); format: functional
Mahlavu [25] = test: Induction of apoptosis in human Mahlavu cells assessed as apoptotic body formation at 1 uM by Hoechst staining-based assay; format: functional, cell-based
Mahlavu [26] = test: Induction of apoptosis in human Mahlavu cells assessed as late apoptotic cells at 1 uM after 48 hrs by Annexin V-FITC/propidium iodide staining-based flow cytometric analysis (reference value: 1.45%); format: functional
Huh-7 [27] = test: Induction of apoptosis in human HuH7 cells assessed as viable cells at 1 uM after 72 hrs by Annexin V-FITC/propidium iodide staining-based flow cytometric analysis (reference value: 97.20%); format: functional; details: Huh-7, 72 h, read-out: Activity
Mahlavu [28] = test: Induction of apoptosis in human Mahlavu cells assessed as late apoptotic cells at 1 uM after 72 hrs by Annexin V-FITC/propidium iodide staining-based flow cytometric analysis (reference value: 3.48%); format: functional
Huh-7 [29] = test: Induction of apoptosis in human HuH7 cells assessed as viable cells at 1 uM after 24 hrs by Annexin V-FITC/propidium iodide staining-based flow cytometric analysis (reference value: 97.30%); format: functional; details: Huh-7, 24 h, read-out: Activity
Mahlavu [30] = test: Induction of apoptosis in human Mahlavu cells assessed as late apoptotic cells at 1 uM after 24 hrs by Annexin V-FITC/propidium iodide staining-based flow cytometric analysis (reference value: 1.28%); format: functional
Huh-7 [31] = test: Induction of apoptosis in human HuH7 cells assessed as necrotic cells at 1 uM after 24 hrs by Annexin V-FITC/propidium iodide staining-based flow cytometric analysis (reference value: 0.03%); format: functional
[32] = Homo sapiens, HCT-116, 72 h, read-out: IC50
[33] = Homo sapiens, MCF7, 72 h, read-out: IC50
[34] = Homo sapiens, Huh-7, 72 h, read-out: IC50
[35] = Homo sapiens, Mahlavu, 72 h, read-out: IC50
[36] = Homo sapiens, MCF-12A, 72 h, read-out: IC50

Compound: COc1ccc2cc(CN3CCCCC3C(=O)[O-])c3cc(OC)c(OC)cc3c2c1.[K+] (configuration not stated)
- IC50 (Hep 3B2; hep 3b2): Not Active
- IC50 (SNU-475; snu-475): Not Active
- IC50 (MCF-12A; mcf-12a): Non-Toxic
- IC50 (HCT-116; hct-116): Not Active
- IC50 (HepG2): Not Active
- IC50 (MCF7; mcf7): Not Active
- IC50 (Huh-7 [1]; huh-7): Not Active
- IC50 [2]: Not Active
- IC50 (Mahlavu [3]; mahlavu): Not Active

Compound: COc1ccc2c3c(c4cc(OC)c(OC)cc4c2c1)CN1CCCCC1C3=O (configuration not stated)
- IC50 (Hep 3B2; Homo sapiens, Hep3B, 72 h, read-out: IC50): 45 µM
- IC50 (SNU-475; Homo sapiens, SNU-475, 72 h, read-out: IC50): 19.1 µM
- IC50 (MCF-12A; mcf-12a): Non-Toxic
- IC50 (HCT-116; [32]): 8.1 µM
- IC50 (HepG2): Not Active
- IC50 (MCF7; [33]): 7 µM
- IC50 (Huh-7 [1]; [34]): 12 µM
- IC50 ([2]; Homo sapiens, 72 h, read-out: IC50): 5 µM
- IC50 (Mahlavu [3]; [35]): 35 µM

Compound: COc1ccc(/C=C(/C(=O)NCCCn2ccnc2)c2ccc(OC)c(OC)c2)cc1
- IC50 (Huh-7 [1]; huh-7): Not Active
- IC50 (Mahlavu [3]; mahlavu): Not Active

Compound: COc1ccc2cc(C(=O)NCCCn3ccnc3)c3cc(OC)c(OC)cc3c2c1
- IC50 (Huh-7 [1]; [34]): 19.2 µM
- IC50 (Mahlavu [3]; [35]): 54 µM

Compound: COc1ccc(/C=C(/CNCCCn2ccnc2)c2ccc(OC)c(OC)c2)cc1
- IC50 (Huh-7 [1]; [34]): 9.3 µM
- IC50 (Mahlavu [3]; [35]): 13.8 µM

Compound: COc1ccc2cc(CNCCCn3ccnc3)c3cc(OC)c(OC)cc3c2c1
- IC50 (Huh-7 [1]; huh-7): Not Active
- IC50 (Mahlavu [3]; mahlavu): Not Active

Compound: CC[C@@]1(O)C(=O)OCc2c1cc1n(c2=O)Cc2cc3ccccc3nc2-1
- Activity (Mahlavu [4]): Active
- Activity (Huh-7 [5]): Active

Compound: COc1ccc2c3c(c4cc(OC)c(OC)cc4c2c1)CN1CCCC[C@@H]1[C@@H]3O (racemic)
- viability at 1 µM (Huh-7 [6]): 93%
- Activity (Mahlavu [7]): 0.54%
- Activity (Mahlavu [8]): Active
- Activity (Huh-7 [9]): 16.83%
- viability at 1 µM (Mahlavu [10]): 92.7%
- Activity (Huh-7 [11]): 0.16%
- IC50 (MCF-12A; [36]): 0.1 µM
- IC50 (HCT-116; [32]): 0.007 µM
- IC50 (MCF7; [33]): 0.021 µM
- Activity (Huh-7 [12]): 0.05%
- viability at 1 µM (Mahlavu [13]): 70.2%
- IC50 (Huh-7 [1]; [34]): 0.017 µM
- Activity (Huh-7 [14]): 0.21%
- Activity (Mahlavu [15]): 0.58%
- Activity (Mahlavu [16]): 0.03%
- viability at 1 µM (Mahlavu [17]): 29.4%
- Activity (Huh-7 [18]): 0.82%
- Activity (Huh-7 [19]): 0.07%
- Activity (Huh-7 [20]): 0%
- Activity (Mahlavu [21]): 0%
- IC50 (Mahlavu [3]; [35]): > 0.05 µM
- IC50 (MCF-10A): 0.14 µM
- Activity (Mahlavu [22]): 1.59%
- Activity (Huh-7 [23]): 6.75%
- Activity (Mahlavu [24]): 0%
- Activity (Mahlavu [25]): Active
- Activity (Mahlavu [26]): 29.29%
- viability at 1 µM (Huh-7 [27]): 83%
- Activity (Mahlavu [28]): 69.05%
- viability at 1 µM (Huh-7 [29]): 99.1%
- Activity (Mahlavu [30]): 6.72%
- Activity (Huh-7 [31]): 0.02%

Compound: COc1ccc2c3c(c4cc(OC)c(OC)cc4c2c1)CN1CCCC[C@@H]1[C@H]3O (racemic)
- viability at 1 µM (Huh-7 [6]): 96.4%
- Activity (Mahlavu [7]): 0.32%
- Activity (Mahlavu [8]): Active
- Activity (Huh-7 [9]): 4.69%
- viability at 1 µM (Mahlavu [10]): 96.2%
- Activity (Huh-7 [11]): 0.23%
- IC50 (MCF-12A; [36]): > 0.05 µM
- IC50 (HCT-116; [32]): 0.043 µM
- IC50 (MCF7; [33]): 0.016 µM
- Activity (Huh-7 [12]): 0%
- viability at 1 µM (Mahlavu [13]): 93.8%
- IC50 (Huh-7 [1]; [34]): 0.306 µM
- Activity (Huh-7 [14]): 0.13%
- Activity (Mahlavu [15]): 0.33%
- Activity (Mahlavu [16]): 0.02%
- viability at 1 µM (Mahlavu [17]): 88.9%
- Activity (Huh-7 [18]): 0.81%
- Activity (Huh-7 [19]): 0.07%
- Activity (Huh-7 [20]): 0.05%
- Activity (Mahlavu [21]): 0%
- IC50 (Mahlavu [3]; [35]): > 0.05 µM
- IC50 (MCF-10A): 0.8 µM
- Activity (Mahlavu [22]): 0.61%
- Activity (Huh-7 [23]): 3.38%
- Activity (Mahlavu [24]): 0%
- Activity (Mahlavu [25]): Active
- Activity (Mahlavu [26]): 5.9%
- viability at 1 µM (Huh-7 [27]): 95%
- Activity (Mahlavu [28]): 10.53%
- viability at 1 µM (Huh-7 [29]): 99.1%
- Activity (Mahlavu [30]): 3.47%
- Activity (Huh-7 [31]): 0.07%

— ChEMBL document CHEMBL4316592, “Synthesis of new derivatives of boehmeriasin A and their biological evaluation in liver cancer” (Eur J Med Chem, 2019)
